# Experimental data as given in ChEMBL document CHEMBL4130391, “Novel methyl indolinone-6-carboxylates containing an indole moiety as angiokinase inhibitors” (Eur J Med Chem, 2017).
# What was measured:
# [1] = target: Platelet-derived growth factor receptor beta (Homo sapiens, UniProt P09619); assay: Inhibition of N-terminal GST tagged human PDGFRbeta (557 to 1106 end residues) cytoplasmic domain expressed in baculovirus expression system preincubated for 10 mins followed by fluorescein amidite-labelled peptide substrate addition measured after 1 hr by mobility shift assay
# Outline: (§1)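 Enzyme and compound were preincubated for 10 min at room temperature. FAM-labelled peptide plus ATP was then added and reacted 1 h at 28°C, stopped with EDTA buffer, and run in duplicate. Inhibition = (max − conversion)/(max − min) × 100.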
# HT-29 [2] = assay: Antiproliferative activity against human HT-29 cells after 72 hrs by MTT assay; assay type: functional, cell-based; details: HT-29, 72 h
# MCF7 [3] = assay: Antiproliferative activity against human MCF7 cells after 72 hrs by MTT assay; assay type: functional, cell-based; details: MCF7, 72 h
# A549 = assay: Antiproliferative activity against human A549 cells after 72 hrs by MTT assay; assay type: functional, cell-based; details: A549, 72 h
# HUVEC [4] = assay: Induction of apoptosis in HUVEC assessed as early apoptotic cells at 3 uM measured after 48 hrs by Annexin-V-FITC/propidium iodide staining based flow cytometry (reference value: 1.78 %); assay type: functional, Homo sapiens
# HT-29 [5] = assay: Induction of apoptosis in human HT-29 cells assessed as late apoptotic cells at 1 uM measured after 48 hrs by Annexin-V-FITC/propidium iodide staining based flow cytometry (reference value: 10.60 %); assay type: functional
# MCF7 [6] = assay: Induction of apoptosis in human MCF7 cells assessed as late apoptotic cells at 3 uM measured after 48 hrs by Annexin-V-FITC/propidium iodide staining based flow cytometry (reference value: 13.68 %); assay type: functional
# HUVEC [7] = assay: Induction of apoptosis in HUVEC measured after 48 hrs by Annexin-V-FITC/propidium iodide staining based flow cytometry; assay type: functional, cell-based; details: Homo sapiens
# MCF7 [8] = assay: Induction of apoptosis in human MCF7 cells assessed as late apoptotic cells at 0.3 uM measured after 48 hrs by Annexin-V-FITC/propidium iodide staining based flow cytometry (reference value: 13.68 %); assay type: functional
# HT-29 [9] = assay: Induction of apoptosis in human HT-29 cells assessed as late apoptotic cells at 0.3 uM measured after 48 hrs by Annexin-V-FITC/propidium iodide staining based flow cytometry (reference value: 10.60 %); assay type: functional
# HUVEC [10] = assay: Induction of apoptosis in HUVEC assessed as late apoptotic cells at 3 uM measured after 48 hrs by Annexin-V-FITC/propidium iodide staining based flow cytometry (reference value: 5.79 %); assay type: functional, Homo sapiens
# HT-29 [11] = assay: Induction of apoptosis in human HT-29 cells assessed as early apoptotic cells at 0.3 uM measured after 48 hrs by Annexin-V-FITC/propidium iodide staining based flow cytometry (reference value: 0.99 %); assay type: functional
# HUVEC [12] = assay: Induction of apoptosis in HUVEC assessed as late apoptotic cells at 1 uM measured after 48 hrs by Annexin-V-FITC/propidium iodide staining based flow cytometry (reference value: 5.79 %); assay type: functional, Homo sapiens
# HUVEC [13] = assay: Induction of apoptosis in HUVEC assessed as late apoptotic cells at 0.3 uM measured after 48 hrs by Annexin-V-FITC/propidium iodide staining based flow cytometry (reference value: 5.79 %); assay type: functional, Homo sapiens
# HUVEC [14] = assay: Induction of apoptosis in HUVEC assessed as early apoptotic cells at 0.3 uM measured after 48 hrs by Annexin-V-FITC/propidium iodide staining based flow cytometry (reference value: 1.78 %); assay type: functional, Homo sapiens
# HEK-293T = assay: Cytotoxicity against HEK293T cells assessed as reduction in cell viability at 10 uM after 72 hrs by MTT assay; assay type: cell-based; details: human
# Outline: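 HEK293T cells, about 4 × 10^3 per well, were grown in MEM with 10% FBS at 37°C in 5% CO2 for 24 h. Cells were then exposed to compound for 72 h. MTT was added at 5 µg/mL final for 4 h at 37°C and the formazan dissolved in DMSO. Absorbance was read at 492 nm with 630 nm as reference.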
# [15] = target: Fibroblast growth factor receptor 1 (Homo sapiens, UniProt P11362); assay: Inhibition of N-terminal GST tagged human FGFR1 (398 to 822 end residues) cytoplasmic domain expressed in baculovirus expression system preincubated for 10 mins followed by fluorescein amidite-labelled peptide substrate addition measured after 1 hr by mobility shift assay
# MCF7 [16] = assay: Induction of apoptosis in human MCF7 cells assessed as early apoptotic cells at 1 uM measured after 48 hrs by Annexin-V-FITC/propidium iodide staining based flow cytometry (reference value: 1.32 %); assay type: functional
# HT-29 [17] = assay: Induction of apoptosis in human HT-29 cells assessed as early apoptotic cells at 3 uM measured after 48 hrs by Annexin-V-FITC/propidium iodide staining based flow cytometry (reference value: 0.99 %); assay type: functional
# HUVEC [18] = assay: Induction of apoptosis in HUVEC assessed as early apoptotic cells at 1 uM measured after 48 hrs by Annexin-V-FITC/propidium iodide staining based flow cytometry (reference value: 1.78 %); assay type: functional, Homo sapiens
# MCF7 [19] = assay: Induction of apoptosis in human MCF7 cells assessed as late apoptotic cells at 1 uM measured after 48 hrs by Annexin-V-FITC/propidium iodide staining based flow cytometry (reference value: 13.68 %); assay type: functional
# HT-29 [20] = assay: Induction of apoptosis in human HT-29 cells assessed as early apoptotic cells at 1 uM measured after 48 hrs by Annexin-V-FITC/propidium iodide staining based flow cytometry (reference value: 0.99 %); assay type: functional
# MCF7 [21] = assay: Induction of apoptosis in human MCF7 cells assessed as early apoptotic cells at 0.3 uM measured after 48 hrs by Annexin-V-FITC/propidium iodide staining based flow cytometry (reference value: 1.32 %); assay type: functional
# MCF7 [22] = assay: Induction of apoptosis in human MCF7 cells assessed as early apoptotic cells at 3 uM measured after 48 hrs by Annexin-V-FITC/propidium iodide staining based flow cytometry (reference value: 1.32 %); assay type: functional
# HT-29 [23] = assay: Induction of apoptosis in human HT-29 cells assessed as late apoptotic cells at 3 uM measured after 48 hrs by Annexin-V-FITC/propidium iodide staining based flow cytometry (reference value: 10.60 %); assay type: functional
# [24] = target: T1, Vascular endothelial growth factor receptor 2 (Homo sapiens, UniProt P35968); assay: (§2) Inhibition of N-terminal biotinylated DYKDDDDK tagged human VEGFR2 (790 to 1356 end residues) cytoplasmic domain expressed in baculovirus expression system preincubated for 10 mins followed by fluorescein amidite-labelled peptide substrate addition measured after 1 hr by mobility shift assay
# [25] = target: T1, Vascular endothelial growth factor receptor 2; assay: as §2, with “system at 1 uM” for “system”, “assay relative to control” for “assay”; outline: as §1
# Sequence of Platelet-derived growth factor receptor beta (P09619 whole entry, the tested form may be a part): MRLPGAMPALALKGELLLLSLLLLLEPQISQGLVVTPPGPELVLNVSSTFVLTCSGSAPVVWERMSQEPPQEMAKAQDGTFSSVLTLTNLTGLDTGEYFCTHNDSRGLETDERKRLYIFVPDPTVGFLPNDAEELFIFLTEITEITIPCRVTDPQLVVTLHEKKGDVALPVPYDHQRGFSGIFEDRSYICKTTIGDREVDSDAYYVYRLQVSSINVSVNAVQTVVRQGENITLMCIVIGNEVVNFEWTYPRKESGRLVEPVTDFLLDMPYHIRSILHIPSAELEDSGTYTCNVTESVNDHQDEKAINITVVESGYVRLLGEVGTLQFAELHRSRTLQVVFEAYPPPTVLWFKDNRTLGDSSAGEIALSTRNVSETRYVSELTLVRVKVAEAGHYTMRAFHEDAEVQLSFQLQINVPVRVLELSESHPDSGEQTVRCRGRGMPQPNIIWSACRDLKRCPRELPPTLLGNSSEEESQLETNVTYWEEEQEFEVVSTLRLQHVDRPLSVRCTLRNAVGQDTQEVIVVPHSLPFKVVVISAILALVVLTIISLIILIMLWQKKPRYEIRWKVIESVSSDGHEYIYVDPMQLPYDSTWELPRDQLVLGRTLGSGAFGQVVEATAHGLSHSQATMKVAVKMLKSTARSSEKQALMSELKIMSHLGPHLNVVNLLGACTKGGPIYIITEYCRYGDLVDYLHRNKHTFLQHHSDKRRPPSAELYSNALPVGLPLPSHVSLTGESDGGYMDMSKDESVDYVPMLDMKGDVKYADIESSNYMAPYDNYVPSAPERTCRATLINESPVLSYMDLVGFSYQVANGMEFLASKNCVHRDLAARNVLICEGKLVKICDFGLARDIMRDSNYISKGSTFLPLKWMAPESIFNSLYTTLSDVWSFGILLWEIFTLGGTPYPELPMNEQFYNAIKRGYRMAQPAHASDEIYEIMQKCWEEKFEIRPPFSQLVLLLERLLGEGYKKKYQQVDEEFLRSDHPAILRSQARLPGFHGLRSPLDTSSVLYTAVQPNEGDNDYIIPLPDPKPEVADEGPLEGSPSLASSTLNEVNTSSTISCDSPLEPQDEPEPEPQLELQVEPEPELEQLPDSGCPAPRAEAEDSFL
# T1 sequence (P35968 whole entry, the tested form may be a part): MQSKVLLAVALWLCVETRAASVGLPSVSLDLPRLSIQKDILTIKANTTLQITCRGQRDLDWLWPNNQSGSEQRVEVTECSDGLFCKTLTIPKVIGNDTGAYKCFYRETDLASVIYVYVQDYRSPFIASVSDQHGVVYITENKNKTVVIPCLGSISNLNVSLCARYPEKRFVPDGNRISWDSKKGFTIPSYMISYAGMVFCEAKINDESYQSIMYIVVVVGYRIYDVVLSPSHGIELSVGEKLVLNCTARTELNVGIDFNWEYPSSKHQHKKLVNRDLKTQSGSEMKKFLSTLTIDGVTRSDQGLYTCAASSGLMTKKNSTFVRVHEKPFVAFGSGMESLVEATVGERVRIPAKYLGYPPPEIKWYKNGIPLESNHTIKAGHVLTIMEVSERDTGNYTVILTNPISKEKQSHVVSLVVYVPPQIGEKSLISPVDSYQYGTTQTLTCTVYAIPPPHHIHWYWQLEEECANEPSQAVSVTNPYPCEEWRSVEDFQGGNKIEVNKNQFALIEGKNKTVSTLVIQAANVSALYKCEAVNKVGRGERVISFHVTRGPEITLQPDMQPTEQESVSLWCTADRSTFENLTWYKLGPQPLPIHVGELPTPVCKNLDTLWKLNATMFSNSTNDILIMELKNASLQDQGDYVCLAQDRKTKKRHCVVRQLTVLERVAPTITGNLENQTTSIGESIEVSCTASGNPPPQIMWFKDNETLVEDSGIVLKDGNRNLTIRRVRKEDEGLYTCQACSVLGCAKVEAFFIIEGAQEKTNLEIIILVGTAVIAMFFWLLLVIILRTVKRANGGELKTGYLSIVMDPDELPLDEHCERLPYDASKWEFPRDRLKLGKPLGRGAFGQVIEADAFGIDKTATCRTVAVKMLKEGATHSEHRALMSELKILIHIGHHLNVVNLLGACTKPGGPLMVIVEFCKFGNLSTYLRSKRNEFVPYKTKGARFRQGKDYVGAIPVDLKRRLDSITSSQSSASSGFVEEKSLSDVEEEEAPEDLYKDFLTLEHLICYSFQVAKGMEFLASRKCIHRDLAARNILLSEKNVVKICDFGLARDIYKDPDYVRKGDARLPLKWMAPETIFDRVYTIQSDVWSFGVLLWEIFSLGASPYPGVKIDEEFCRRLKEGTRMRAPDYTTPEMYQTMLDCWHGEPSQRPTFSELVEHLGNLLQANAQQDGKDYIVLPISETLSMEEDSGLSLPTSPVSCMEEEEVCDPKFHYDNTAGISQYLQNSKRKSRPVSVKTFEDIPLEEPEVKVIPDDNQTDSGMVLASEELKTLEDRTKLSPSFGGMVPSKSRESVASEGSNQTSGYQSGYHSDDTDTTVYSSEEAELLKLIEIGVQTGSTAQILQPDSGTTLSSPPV
# Sequence of Fibroblast growth factor receptor 1 (P11362 whole entry, the tested form may be a part): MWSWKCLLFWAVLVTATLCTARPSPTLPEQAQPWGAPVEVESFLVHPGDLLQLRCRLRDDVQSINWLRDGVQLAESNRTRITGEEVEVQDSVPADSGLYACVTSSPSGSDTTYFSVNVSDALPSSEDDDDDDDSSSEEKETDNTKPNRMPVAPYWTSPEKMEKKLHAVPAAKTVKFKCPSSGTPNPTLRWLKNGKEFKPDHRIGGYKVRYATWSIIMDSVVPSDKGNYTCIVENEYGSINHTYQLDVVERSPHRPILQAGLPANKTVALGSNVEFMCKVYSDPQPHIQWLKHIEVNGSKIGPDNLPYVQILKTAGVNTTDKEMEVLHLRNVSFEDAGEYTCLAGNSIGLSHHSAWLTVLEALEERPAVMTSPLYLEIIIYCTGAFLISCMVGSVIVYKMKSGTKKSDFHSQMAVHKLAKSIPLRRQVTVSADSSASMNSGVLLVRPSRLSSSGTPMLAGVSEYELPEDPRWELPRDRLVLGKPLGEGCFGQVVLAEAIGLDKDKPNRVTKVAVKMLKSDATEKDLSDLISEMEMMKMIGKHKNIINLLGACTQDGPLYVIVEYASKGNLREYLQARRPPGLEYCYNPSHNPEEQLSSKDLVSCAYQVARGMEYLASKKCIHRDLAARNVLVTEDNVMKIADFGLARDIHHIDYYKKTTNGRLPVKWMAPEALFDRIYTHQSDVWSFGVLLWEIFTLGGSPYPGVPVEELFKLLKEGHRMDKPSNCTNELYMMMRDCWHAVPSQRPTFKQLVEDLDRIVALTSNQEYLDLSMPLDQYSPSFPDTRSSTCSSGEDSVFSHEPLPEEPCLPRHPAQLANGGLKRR
compound,measurement,setting,value
COC(=O)c1ccc2c(c1)NC(=O)/C2=C(\Nc1ccc2c(c1)c(CN(C)C)cn2C(C)C)c1ccccc1,IC50,[1],49.2 nM
same,IC50,HT-29 [2],250 nM
same,IC50,MCF7 [3],5670 nM
same,IC50,A549,4320 nM
COC(=O)c1ccc2c(c1)NC(=O)/C2=C(\Nc1ccc2[nH]c(C(=O)N3CCN(C)CC3)cc2c1)c1ccccc1,Activity,HUVEC [4],1.51%
same,Activity,HT-29 [5],74.82%
same,IC50,[1],22 nM
same,Activity,MCF7 [6],94.04%
same,Activity,HUVEC [7],Dose-dependent effect
same,IC50,HT-29 [2],1170 nM
same,Activity,MCF7 [8],18.25%
same,Activity,HT-29 [9],14.15%
same,IC50,MCF7 [3],1560 nM
same,Activity,HUVEC [10],93.77%
same,Activity,HT-29 [11],2.31%
same,Activity,HUVEC [12],77.6%
same,Activity,HUVEC [13],17.62%
same,Activity,HUVEC [14],5.68%
same,Activity,HEK-293T,Non-Toxic
same,IC50,[15],1510 nM
same,Activity,MCF7 [16],0.65%
same,Activity,HT-29 [17],0.05%
same,Activity,HUVEC [18],3.97%
same,Activity,MCF7 [19],34.43%
same,Activity,HT-29 [20],0.44%
same,Activity,MCF7 [21],1.27%
same,IC50,A549,2990 nM
same,Activity,MCF7 [22],0.28%
same,Activity,HT-29 [23],98.81%
COC(=O)c1ccc2c(c1)NC(=O)/C2=C(\Nc1ccc2c(c1)c(CN1CCN(C)CC1)cn2C)c1ccccc1,IC50,[1],91.7 nM
same,IC50,HT-29 [2],870 nM
same,IC50,MCF7 [3],4010 nM
same,IC50,[24],> 1000 nM
same,IC50,A549,6150 nM
COC(=O)c1ccc2c(c1)NC(=O)/C2=C(\Nc1ccc2nc(CN3CCN(C)CC3)oc2c1)c1ccccc1,IC50,[1],116 nM
same,IC50,A549,> 100000 nM
same,inhibition,[25],79%
COC(=O)c1ccc2c(c1)NC(=O)/C2=C(\Nc1ccc2[nH]cc(CN(C)C)c2c1)c1ccccc1,IC50,[1],60.7 nM
same,IC50,HT-29 [2],130 nM
same,IC50,MCF7 [3],3940 nM
same,IC50,[24],> 1000 nM
same,IC50,A549,2270 nM
COC(=O)c1ccc2c(c1)NC(=O)/C2=C(\Nc1ccc2c(c1)c(CN(C)C)cn2C)c1ccccc1,IC50,[1],64.6 nM
same,IC50,HT-29 [2],460 nM
same,IC50,MCF7 [3],2280 nM
same,IC50,A549,6010 nM
COC(=O)c1ccc2c(c1)NC(=O)/C2=C(\Nc1ccc2c(c1)cc(C(=O)N1CCN(C)CC1)n2C)c1ccccc1,IC50,[1],44.2 nM
same,IC50,HT-29 [2],1100 nM
same,IC50,A549,75200 nM
COC(=O)c1ccc2c(c1)NC(=O)/C2=C(\Nc1ccc2[nH]c(C(=O)N(C)C)cc2c1)c1ccccc1,IC50,HT-29 [2],> 100000 nM
same,IC50,[24],> 1000 nM
same,IC50,A549,> 100000 nM
COC(=O)c1ccc2c(c1)NC(=O)/C2=C(\Nc1ccc(N(C)C(=O)CN2CCN(C)CC2)cc1)c1ccccc1 [NINTEDANIB],IC50,HT-29 [2],830 nM
same,IC50,MCF7 [3],8280 nM
same,IC50,A549,22600 nM
COC(=O)c1ccc2c(c1)NC(=O)/C2=C(\Nc1ccc2[nH]cc(CN3CCN(C)CC3)c2c1)c1ccccc1,IC50,[1],135 nM
same,IC50,A549,7400 nM
same,inhibition,[25],59%
CCn1cc(CN(C)C)c2cc(N/C(=C3\C(=O)Nc4cc(C(=O)OC)ccc43)c3ccccc3)ccc21,IC50,[1],34.3 nM
same,IC50,HT-29 [2],6790 nM
same,IC50,MCF7 [3],5530 nM
same,IC50,A549,7630 nM
CCn1c(C(=O)N2CCN(C)CC2)cc2cc(N/C(=C3\C(=O)Nc4cc(C(=O)OC)ccc43)c3ccccc3)ccc21,IC50,[1],39 nM
same,IC50,HT-29 [2],2190 nM
same,IC50,A549,11900 nM
COC(=O)c1ccc2c(c1)NC(=O)/C2=C(\Nc1ccc2c(c1)nc(CN1CCN(C)CC1)n2C)c1ccccc1,IC50,[1],61 nM
same,IC50,HT-29 [2],700 nM
same,IC50,MCF7 [3],22500 nM
same,IC50,A549,40500 nM
COC(=O)c1ccc2c(c1)NC(=O)/C2=C(\Nc1ccc2[nH]cc(CN3CCOCC3)c2c1)c1ccccc1,IC50,[1],242 nM
COC(=O)c1ccc2c(c1)NC(=O)/C2=C(\Nc1ccc2[nH]c(CN(C)C)cc2c1)c1ccccc1,IC50,HT-29 [2],980 nM
same,IC50,MCF7 [3],2320 nM
same,IC50,A549,16400 nM
COC(=O)c1ccc2c(c1)NC(=O)/C2=C(\Nc1ccc2[nH]c(CN3CCN(C)CC3)cc2c1)c1ccccc1,IC50,[1],92.7 nM
same,IC50,HT-29 [2],320 nM
same,IC50,MCF7 [3],3270 nM
same,IC50,A549,39100 nM
COC(=O)c1ccc2c(c1)NC(=O)/C2=C(\Nc1ccc2c(c1)nc(CN(C)C)n2C)c1ccccc1,IC50,[1],45.5 nM
same,IC50,HT-29 [2],89900 nM
same,IC50,MCF7 [3],> 100000 nM
same,IC50,A549,> 100000 nM
COC(=O)c1ccc2c(c1)NC(=O)/C2=C(\Nc1ccc2nc(CN(C)C)oc2c1)c1ccccc1,IC50,[1],> 500 nM
same,IC50,[24],> 1000 nM
same,IC50,A549,> 100000 nM
